Hits are enriched below; roughly 0.58% of the tested compounds scored in any of these assays.
PglD inh: blocks C. jejuni PglD acetyltransferase activity; purified PglD enzyme, DTNB colorimetric CoA detection; inhibition, % at 12.5 µM; 0.098% of 360,000 active; in the data active = inhibition above about 16%, passing the limit was not always enough; inconclusive = no clear call, values can overlap the other calls
Cneo AK release: causes C. neoformans cell lysis; adenylate kinase release luminescence, 4 h; normalised: neutral wells 0, clomiphene wells 100; AID 651654; lysis activity, % at 15 µM; 0.2% of 360,000 active;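 active = mean lysis activity across replicates of at least 80%, whatever share of replicates individually reach that level; inactive = mean lysis activity below 80%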
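Schedule: static 4 h at 37 °C with compound, 1 h detection; system: C. neoformans cells; benchmarks: Clomiphene as positive control; buffer or medium: fresh YPD medium; measure: luminescence rise reflecting yeast cell lysis; measured by: luminescent adenylate kinase detection reagent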
PDI inh: inhibitors of human protein disulfide isomerase | PDI insulin aggregation turbidity, A650, 90 min | AID 588391 | 0.052% of 350,000 active | P07237 | inhibition, % at 10 µM;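 active = mean inhibition across replicates of 30% or more, whatever share of single replicates reach that level; inconclusive = mean inhibition below 30% while every single replicate reaches 30%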
Target sequence (P07237 whole entry, looked up): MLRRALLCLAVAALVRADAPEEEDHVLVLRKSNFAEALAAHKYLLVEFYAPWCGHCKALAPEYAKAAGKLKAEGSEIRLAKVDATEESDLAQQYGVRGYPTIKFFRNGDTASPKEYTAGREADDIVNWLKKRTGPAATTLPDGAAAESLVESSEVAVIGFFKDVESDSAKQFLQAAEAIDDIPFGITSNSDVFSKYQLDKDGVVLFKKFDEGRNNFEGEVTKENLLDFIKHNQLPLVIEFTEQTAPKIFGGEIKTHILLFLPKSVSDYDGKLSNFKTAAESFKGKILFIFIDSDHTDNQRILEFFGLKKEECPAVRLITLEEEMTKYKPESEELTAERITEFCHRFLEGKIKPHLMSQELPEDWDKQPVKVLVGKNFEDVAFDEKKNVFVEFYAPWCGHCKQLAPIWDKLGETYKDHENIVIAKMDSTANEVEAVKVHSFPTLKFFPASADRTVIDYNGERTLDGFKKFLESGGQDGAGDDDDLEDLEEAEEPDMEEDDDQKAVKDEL
ERp5 inh: blocks human ERp5 reductase activity on insulin; AID 651711; 0.05% of 350,000 active; Q15084; ERp5 insulin aggregation, absorbance 650 nm, 90 min; inhibition, % at 9.99 µM;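 active = mean replicate inhibition above about 25%, with every replicate also reaching it, limit read from the data, passing the limit was not always enough; inconclusive = only one of those two criteria met; inactive = neither criterion met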
miR-122 sensor: blocks miR-122 activity in Huh7 sensor cells. Huh7 miR-122 Renilla luciferase sensor, 48 h; neutral wells = 0, positive control = 100. activation (reporter increase), % at 12.5 µM. 0.3% of 340,000 active. AID 602342;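 active = mean replicate activation score at least 90 and every replicate individually at or above 90; inconclusive = only one of the two criteria met; inactive = neither criterion met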;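 also: higher luciferase means less miR-122 activity so hits act as miR-122 inhibitors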
PvdQ inh: blocks Pseudomonas aeruginosa PvdQ acylase activity. inhibition, % at 10 µM. purified PvdQ acylase, fluorescence plate reader. 0.063% of 340,000 active; in the data active = inhibition above about 30%, passing the limit was not always enough; inconclusive = no clear call, values can overlap the other calls;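 also: 0% = vehicle neutral wells and 100% = reference inhibitor wells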
Numbers without * were called inactive; ? = inconclusive; nt = no result shown; ! = not confirmed by another sample; [ ] = dose if it differs, or a comment.

SMILES | PglD inh | Cneo AK release | PDI inh | ERp5 inh | miR-122 sensor | PvdQ inh
CC(C)C[C@@H](CN1CCC[C@@H]1CN1C(=O)C(=O)NC[C@@H]1Cc1ccccc1)N1C[C@H](Cc2ccc(O)cc2)N(CCc2ccccc2)C(=O)C1=O | -7.0 | 0.0 | 47.9* | 4.2 | -4.1 | -13.0
C[C@@H]1CN([C@@H](C)CO)C(=O)c2cc(NC(=O)Nc3cccc4ccccc34)ccc2O[C@H]1CN(C)Cc1ccncc1 | -3.2 | 68.7 | nt | 3.2 | -0.4[16.7 µM] | nt
CCC(=O)N1C[C@@H](C)[C@@H](OC)CN(C)C(=O)c2ccc(NC(=O)C3CC3)cc2OC[C@@H]1C | 0.3 | -5.4 | nt | 1.4 | nt | nt
COc1ccc(NC(=O)N2CCCCN3[C@H](CO)[C@@H](c4ccc(C5=CCCC5)cc4)[C@@H]3C2)cc1 | 1.4 | -0.2 | nt | 1.5 | 16.3[16.7 µM] | nt
CN1c2ccc(-c3cccc(F)c3)cc2[C@H]2[C@H](CCN2C(=O)C2CC2)[C@H]1CO | 2.0 | -0.7 | nt | 3.6 | 99.8*[16.7 µM] | nt
CC(=O)N(C)C[C@H]1Oc2ncc(-c3cccc(C#N)c3)cc2C(=O)N([C@@H](C)CO)C[C@H]1C | -2.2 | -0.2 | nt | 3.0 | 3.2[16.7 µM] | nt
Cc1ccc(N(C)S(=O)(=O)c2c[nH]c3ccc([N+](=O)[O-])cc23)cc1 | -2.5 | -0.1 | 1.7 | 4.7 | 110.1* | -21.7
COc1ccc(NS(=O)(=O)c2ccc(N3CCOCC3)c(NC(=O)c3ccc(F)cc3)c2)cc1 | 2.4 | 1.8 | 4.5 | 2.2 | 179.1* | -12.6
COc1ccc(NC(=O)CN2CCN(S(=O)(=O)c3ccc(C(C)C)cc3)CC2)cc1OC | -2.7 | 130.5* | 4.0 | nt | 0.0 | 0.9
CC(C)CC#Cc1cnc2c(c1)C(=O)N([C@@H](C)CO)C[C@@H](C)[C@H](CN(C)C(=O)c1cccnc1)O2 | 2.8 | -1.5 | nt | -4.0 | -0.2[16.7 µM] | nt
Cc1ccc(OC(C)C(=O)Nc2ccncc2)cc1 (configuration not stated) | 3.0 | 0.1 | 3.2 | 2.0 | -5.3 | -21.2
CNC[C@@H]1Oc2cc(Br)ccc2S(=O)(=O)N([C@H](C)CO)C[C@H]1C | -0.6 | 99.6*! | -2.2 | 4.0 | -4.9 | nt
O=C(NC1Cc2ccccc2C1)[C@H]1N[C@H]2c3cccc(=O)n3C[C@H]2[C@@H]1CO | 2.0 | -3.2 | nt | -5.7 | nt | nt
C[C@@H]1CCCCO[C@H](CN(C)S(=O)(=O)c2ccccc2)[C@@H](C)CN([C@@H](C)CO)C(=O)c2cc(NC(=O)c3ccccc3)ccc2O1 | 4.5 | 56.6 | nt | 4.6 | 26.1[16.7 µM] | nt
CC(C)NC(=O)Nc1ccc2c(c1)CC(=O)N([C@@H](C)CO)C[C@@H](C)[C@@H](CN(C)Cc1ccc(Oc3ccccc3)cc1)O2 | 6.3 | 109.2* | nt | -2.6 | -1.7[16.7 µM] | nt
NC(=O)Cn1cc(/C=N\NS(=O)(=O)c2ccc(F)cc2)c2ccccc21 | 2.2 | -0.8 | -11.3 | -1.5 | 135.3* | -5.0
COc1ccc(-c2ccc(OC)cc2)cc1 | 1.2 | 0.7 | -7.4 | nt | 22.6 | 52.5*
C[C@@H]1CN([C@H](C)CO)C(=O)c2cccc(NC(=O)c3cnccn3)c2O[C@H]1CN(C)Cc1ccc(C(F)(F)F)cc1 | 1.3 | 1.6 | nt | -2.7 | 65.8[16.7 µM] | nt
CC(=O)N1CC(=O)N2[C@@H](CO)[C@H](c3ccc(-c4cccc(C(=O)N(C)C)c4)cc3)[C@@H]2C1 | nt | nt | nt | 8.1 | nt | nt
Cc1cccc(NS(=O)(=O)c2cccc(C(=O)N3CCCCCCC3)c2)c1 | 0.9 | 0.3 | 8.6 | 2.5 | 162.7* | -6.6
O=S(=O)(c1ccccc1)N1C[C@H]2[C@@H](c3ccccc31)[C@H](CO)N2Cc1ccc2c(c1)OCO2 | -3.6 | 1.4 | nt | 3.6 | 10.0[16.7 µM] | nt
CCC(=O)N[C@H]1C=C[C@@H](CC(=O)OC)O[C@@H]1CO | 0.0 | 88.2* | nt | -1.0 | 4.6[16.7 µM] | nt
N#CC(c1ccc(Cl)nn1)c1ccc(Cl)cc1Cl (configuration not stated) | -4.9 | -1.9 | 9.0 | nt | 39.6 | 113.8*
O=C(C1CCOCC1)N1CC[C@@H]2[C@@H](CO)Nc3ccc(Br)cc3[C@@H]21 | 7.0 | 91.4* | nt | 2.3 | 39.8[16.7 µM] | nt
CCC(SC1=N/C(=C/c2ccccc2)C(=O)N1c1ccccc1)C(=O)Nc1cc(C)on1 (configuration not stated) | -1.8 | -0.3 | -5.7 | 2.0 | 340.5* | 6.5
SMILES | PglD inh | Cneo AK release | PDI inh | ERp5 inh | miR-122 sensor | PvdQ inh
C[C@@H]1CN([C@H](C)CO)C(=O)c2cc(-c3ccc(F)cc3)cnc2O[C@H]1CN(C)C(=O)c1ccccc1F | 4.2 | 51.1 | nt | -5.9 | 6.2[16.7 µM] | nt
COc1ccc(C)cc1S(=O)(=O)Nc1ccc(F)cc1 | -7.8 | 2.5 | 8.0 | nt | 113.4* | 1.8
C[C@H](NC(=O)C[C@H]1CC[C@@H](NC(=O)Cc2ccccn2)[C@@H](CO)O1)c1ccccc1 | 2.0 | 96.3* | nt | 0.0 | 3.1[16.7 µM] | nt
CN(C)S(=O)(=O)c1ccc(NC=C(C#N)C#N)cc1 | 4.6 | 138.1* | -4.7 | 5.2 | 1.5 | 0.5
N#Cc1cccc(-c2ccc3c(c2)[C@@H]2[C@@H](CCN2C(=O)c2ccncc2)[C@@H](CO)N3)c1 | 2.0 | 2.9 | nt | -7.8 | 19.1[16.7 µM] | nt
C[C@@H]1CN([C@@H](C)CO)C(=O)c2cccc(NC(=O)c3ccc(-c4nccs4)cc3)c2O[C@@H]1CN(C)Cc1ccc(C(=O)Nc2ccccc2N)cc1 | 6.4 | 3.6 | nt | 3.4 | 212.6*[16.7 µM] | nt
CC(C)C#Cc1ccc2c(c1)O[C@H](CN(C)C(=O)Cc1ccccn1)[C@H](C)CN([C@H](C)CO)S2(=O)=O | -1.0 | 101.2* | nt | -4.0 | 67.0[16.7 µM] | nt
Cc1ccc(NC(=O)C(=O)c2c(-c3ccccc3)cc3ccccn23)cc1S(=O)(=O)N1CCOCC1 | 0.4 | -2.5 | 6.8 | nt | 247.5* | 1.5
COc1ccc(NC(=O)N(C)C[C@@H]2OCc3cn(nn3)CCCC(=O)N([C@@H](C)CO)C[C@@H]2C)c(OC)c1 | nt | nt | nt | nt | 3.3[16.7 µM] | nt
O=C(O)CCCCCn1c(SCC(=O)c2ccc(O)c(O)c2)nc2ccsc2c1=O | nt | nt | 31.7* | nt | nt | -10.6
COc1cccc(S(=O)(=O)N(C)C[C@H]2Oc3ncc(-c4cccc(C(=O)N(C)C)c4)cc3C(=O)N([C@@H](C)CO)C[C@H]2C)c1 | -2.6 | 2.8 | nt | 1.6 | 10.2[16.7 µM] | nt
C[C@@H]1CN([C@H](C)CO)C(=O)CCCn2cc(nn2)CO[C@@H]1CN(C)C(=O)CCCN(C)C | -3.0 | 105.1* | nt | -5.8 | 10.6[16.7 µM] | nt
COc1cccc(NC(=O)Nc2ccc3c(c2)C(=O)N(C)[C@@H]2CC[C@H](CC(=O)NCCc4ccccc4)O[C@@H]2CO3)c1 | 3.0 | 0.7 | nt | nt | nt | nt
C[C@@H]1CN([C@@H](C)CO)C(=O)c2cccc(NS(=O)(=O)c3cn(C)cn3)c2O[C@@H]1CN(C)C(=O)Nc1ccc2c(c1)OCO2 | 2.5 | 51.6 | nt | 0.0 | 1.1[16.7 µM] | nt
O=C(c1ccccc1F)N1C[C@@H]2[C@H](c3ccccc31)[C@@H](CO)N2C(=O)c1ccc(F)cc1 | 0.2 | 2.9 | nt | 0.5 | 0.0[16.7 µM] | nt
COc1ccc(C2=Nn3c(nnc3-c3ccccc3OC)SC2)cc1OC1CCOC1 (configuration not stated) | 4.4 | -2.8 | -0.4 | 0.0 | 131.4* | 9.7

High-throughput results from PubChem BioAssay.
